Converted amounts (≈) assume the structure as drawn.
Legend:
Format in all cases: functional
[1] = system: Escherichia coli; assay: Antimicrobial activity against Escherichia coli DSM 682 after 48 hr by agar dilution method; conditions: DSM 682, 48 h
Outline: (§1)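 Agar dilution on standard plate count agar: 0.5 mL of a 2-fold serial dilution of sample mixed into 9.5 mL medium, poured into Petri dishes, organism streaked on the surface. Incubated at 28 °C (36 and 48 h). MIC is the lowest tested concentration with no visible growth.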

[2] = system: Escherichia coli; assay: Antimicrobial activity against Escherichia coli ATCC 35346 after 48 hr by agar dilution method; conditions: ATCC 35346, 48 h; outline: as §1
[3] = system: Stutzerimonas stutzeri; assay: Antimicrobial activity against Pseudomonas stutzeri ATCC 962 after 48 hr by agar dilution method; conditions: ATCC 962, 48 h; outline: as §1
[4] = system: Pseudomonas aeruginosa; assay: Antimicrobial activity against Pseudomonas aeruginosa DSM 1117 after 48 hr by agar dilution method; conditions: DSM 1117, 48 h; outline: as §1
[5] = system: Limosilactobacillus fermentum; assay: Antimicrobial activity against Lactobacillus fermentum DSM 20052 after 48 hr by agar dilution method; conditions: DSM 20052, 48 h; outline: as §1
[6] = system: Lacticaseibacillus casei; assay: Antimicrobial activity against Lactobacillus casei DSM 20011 after 48 hr by agar dilution method; conditions: DSM 20011, 48 h; outline: as §1
[7] = system: Lactiplantibacillus plantarum; assay: Antimicrobial activity against Lactobacillus plantarum DSM 20174 after 48 hr by agar dilution method; conditions: DSM 20174, 48 h; outline: as §1
[8] = system: Lacticaseibacillus rhamnosus; assay: Antimicrobial activity against Lactobacillus rhamnosus DSM 20021 after 48 hr by agar dilution method; conditions: DSM 20021, 48 h; outline: as §1
[9] = system: Bacillus cereus; assay: Antimicrobial activity against Bacillus cereus DSM 345 after 48 hr by agar dilution method; conditions: DSM 345, 48 h; outline: as §1
[10] = system: Micrococcus luteus; assay: Antimicrobial activity against Micrococcus luteus DSM 348 after 48 hr by agar dilution method; conditions: DSM 348, 48 h; outline: as §1
[11] = system: Staphylococcus aureus; assay: Antimicrobial activity against Staphylococcus aureus subsp. aureus DSM 346 after 48 hr by agar dilution method; conditions: DSM 346, 48 h; outline: as §1
[12] = system: Staphylococcus epidermidis; assay: Antimicrobial activity against Staphylococcus epidermidis DSM 1798 after 48 hr by agar dilution method; conditions: DSM 1798, 48 h; outline: as §1
[13] = system: Bacillus licheniformis; assay: Antimicrobial activity against Bacillus licheniformis DSM 13=ATCC 14580 after 48 hr by agar dilution method; conditions: DSM 13 = ATCC 14580, 48 h; outline: as §1
[14] = system: Aspergillus fumigatus; assay: Antimicrobial activity against Aspergillus fumigatus ATCC 1028 after 48 hr by agar dilution method; conditions: ATCC 1028, 48 h
Outline: (§2)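 Fungi tested by agar dilution in malt agar. Serial 2-fold sample dilutions (0.5 mL) were mixed with 9.5 mL medium and plated, then streaked with the organism. Incubation at 28 °C for 36 and 48 h. MIC is the lowest tested concentration without growth.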

[15] = system: Bacillus subtilis; assay: Antimicrobial activity against Bacillus subtilis DSM 345 after 48 hr by agar dilution method; conditions: DSM 345, 48 h; outline: as §1
[16] = system: Aspergillus flavus; assay: Antimicrobial activity against Aspergillus flavus ATCC 11655 after 48 hr by agar dilution method; conditions: ATCC 11655, 48 h; outline: as §2
[17] = system: Aspergillus niger; assay: Antimicrobial activity against Aspergillus niger ATCC 1040 after 48 hr by agar dilution method; conditions: ATCC 1040, 48 h; outline: as §2
[18] = system: Rhizopus arrhizus; assay: Antimicrobial activity against Rhizopus oryzae ATCC 56536 after 48 hr by agar dilution method; conditions: ATCC 56536, 48 h; outline: as §2
[19] = system: Trichoderma viride; assay: Antimicrobial activity against Hypocrea rufa ATCC 28020 after 48 hr by agar dilution method; conditions: ATCC 28020, 48 h; outline: as §2
[20] = system: Setophoma terrestris; assay: Antimicrobial activity against Setophoma terrestris ATCC 11321 after 48 hr by agar dilution method; conditions: ATCC 11321, 48 h; outline: as §2
[21] = system: Penicillium expansum; assay: Antimicrobial activity against Penicillium expansum ATCC 7861 after 48 hr by agar dilution method; conditions: ATCC 7861, 48 h; outline: as §2
[22] = system: Hanseniaspora guilliermondii; assay: Antimicrobial activity against Hanseniaspora guilliermondii CBS 465 after 48 hr by agar dilution method; conditions: CBS 465, 48 h
Outline: (§3)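 Yeast peptone dextrose agar plates, each holding a 2-fold serial dilution of sample (0.5 mL into 9.5 mL medium). Yeast streaked onto the plates and incubated at 28 °C, read at 36 and 48 h. MIC is the lowest concentration tested showing no growth.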

[23] = system: Hanseniaspora uvarum; assay: Antimicrobial activity against Hanseniaspora uvarum CBS 314 after 48 hr by agar dilution method; conditions: CBS 314, 48 h; outline: as §3
[24] = system: Hanseniaspora vineae; assay: Antimicrobial activity against Hanseniaspora vineae CBS 2171 after 48 hr by agar dilution method; conditions: CBS 2171, 48 h; outline: as §3
[25] = system: Hanseniaspora osmophila; assay: Antimicrobial activity against Hanseniaspora osmophila CBS 313 after 48 hr by agar dilution method; conditions: CBS 313, 48 h; outline: as §3
[26] = system: Hanseniaspora uvarum; assay: Antimicrobial activity against Hanseniaspora uvarum AP23 after 48 hr by agar dilution method; conditions: Distaam AP23, 48 h; outline: as §3
[27] = system: Candida albicans; assay: Antimicrobial activity against Candida albicans CBS 562 after 48 hr by agar dilution method; conditions: CBS 562, 48 h; outline: as §3
[28] = system: Schizosaccharomyces pombe; assay: Antimicrobial activity against Schizosaccharomyces pombe Diproval 106 after 48 hr by agar dilution method; conditions: Diproval 106, 48 h; outline: as §3
[29] = system: Saccharomycodes ludwigii; assay: Antimicrobial activity against Saccharomycodes ludwigii Diproval 120 after 48 hr by agar dilution method; conditions: Diproval 120, 48 h; outline: as §3
[30] = system: Saccharomyces cerevisiae; assay: Antimicrobial activity against Saccharomyces cerevisiae Diproval 9109 after 48 hr by agar dilution method; conditions: Diproval 9109, 48 h; outline: as §3
[31] = system: Saccharomyces cerevisiae; assay: Antimicrobial activity against Saccharomyces cerevisiae Diproval 7070 after 48 hr by agar dilution method; conditions: Diproval 7070, 48 h; outline: as §3
[32] = system: Saccharomyces cerevisiae; assay: Antimicrobial activity against Saccharomyces cerevisiae Diproval 8167 after 48 hr by agar dilution method; conditions: Diproval 8167, 48 h; outline: as §3
[33] = system: Saccharomyces cerevisiae; assay: Antimicrobial activity against Saccharomyces cerevisiae Diproval 2439 after 48 hr by agar dilution method; conditions: Diproval 2439, 48 h; outline: as §3
[34] = system: Saccharomyces cerevisiae; assay: Antimicrobial activity against Saccharomyces cerevisiae Diproval 6073 after 48 hr by agar dilution method; conditions: Diproval 6073, 48 h; outline: as §3
[35] = system: Saccharomyces cerevisiae; assay: Antimicrobial activity against Saccharomyces cerevisiae Diproval 404 after 48 hr by agar dilution method; conditions: Diproval 404, 48 h; outline: as §3
[36] = system: Enterococcus faecalis; assay: Antimicrobial activity against Enterococcus faecalis DSM 2570 after 48 hr by agar dilution method; conditions: DSM 2570, 48 h; outline: as §1

MIC [1]: 1000 µg/mL (≈ 703 µM)
MIC [2]: 1000 µg/mL (≈ 703 µM)
MIC [3]: > 1000 µg/mL
MIC [4]: > 1000 µg/mL
MIC [5]: 1000 µg/mL (≈ 703 µM)
MIC [6]: 1000 µg/mL (≈ 703 µM)
MIC [8]: 1000 µg/mL (≈ 703 µM)
MIC [9]: 1000 µg/mL (≈ 703 µM)
MIC [10]: > 1000 µg/mL
MIC [11]: > 1000 µg/mL
MIC [12]: > 1000 µg/mL
MIC [13]: > 1000 µg/mL
MIC [14]: > 1000 µg/mL
MIC [15]: > 1000 µg/mL
MIC [16]: > 1000 µg/mL
MIC [17]: > 1000 µg/mL
MIC [18]: 125 µg/mL (≈ 87.9 µM)
MIC [19]: 250 µg/mL (≈ 176 µM)
MIC [20]: 250 µg/mL (≈ 176 µM)
MIC [21]: 500 µg/mL (≈ 352 µM)
MIC [22]: 12.5 µg/mL (≈ 8.79 µM)
MIC [23]: 12.5 µg/mL (≈ 8.79 µM)
MIC [24]: 12.5 µg/mL (≈ 8.79 µM)
MIC [25]: 25 µg/mL (≈ 17.6 µM)
MIC [26]: 12.5 µg/mL (≈ 8.79 µM)
MIC [27]: 25 µg/mL (≈ 17.6 µM)
MIC [28]: 25 µg/mL (≈ 17.6 µM)
MIC [29]: 12.5 µg/mL (≈ 8.79 µM)
MIC [30]: 25 µg/mL (≈ 17.6 µM)
MIC [31]: 25 µg/mL (≈ 17.6 µM)
MIC [32]: 25 µg/mL (≈ 17.6 µM)
MIC [33]: 25 µg/mL (≈ 17.6 µM)
MIC [34]: 25 µg/mL (≈ 17.6 µM)
MIC [35]: 25 µg/mL (≈ 17.6 µM)
MIC [36]: > 1000 µg/mL
Compound: COC1(CC[C@@H](C)CO[C@@H]2O[C@H](CO)[C@@H](O)[C@H](O)[C@H]2O)O[C@H]2C[C@H]3[C@@H]4CC[C@H]5C[C@@H](O[C@@H]6O[C@H](CO)[C@H](O[C@@H]7O[C@H](CO)[C@@H](O)[C@H](O[C@@H]8O[C@H](CO)[C@@H](O)[C@H](O)[C@H]8O)[C@H]7O[C@@H]7O[C@H](CO)[C@@H](O)[C@H](O[C@@H]8O[C@H](CO)[C@@H](O)[C@H](O)[C@H]8O)[C@H]7O)[C@H](O)[C@H]6O)CC[C@]5(C)[C@H]4CC[C@]3(C)[C@H]2[C@@H]1C (stereo partly specified) [22-O-METHYLCAPSICOSIDE G]
MIC [7]: 1000 µg/mL (≈ 703 µM)
